The text below walks through data of ChEMBL document CHEMBL4266034, “LC-MS-Guided Isolation of Insulin-Secretion-Promoting Monoterpenoid Carbazole Alkaloids from Murraya microphylla” (J Nat Prod, 2018).

The nature of series [1]: Induction of insulin secretion in syrian hamster HIT-T15 cells at 40 uM after 1 hr by HTRF assay relative to control. The class given is functional, Mesocricetus auratus. Summed up:
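HIT-T15 hamster pancreatic islet cells were exposed to test compounds at 40 μM, with gliclazide at 100 μM as the positive control. Insulin secretion is expressed relative to untreated control cells. The procedure follows an earlier report. Each experiment was performed three times, and significance was taken at p < 0.01.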

Series [2] is described as follows: Cytotoxicity against syrian hamster HIT-T15 cells assessed as decrease in cell viability at 40 uM by MTT assay. In kind it is cell-based, Mesocricetus auratus.

`COc1cc2c(cc1OC(C)(C)[C@@H]1CC=C(C)CC1)[nH]c1c3c(c(C)cc12)OC(C)(C)C=C3`: the “fold change (FC)” value in series [1] is reported as 1.9 - 3.1. The Activity result in series [2] was “Non-Toxic”.
For `CC(C)=CCC[C@]1(C)C=Cc2c(c(C)cc3c2[nH]c2c([C@@]4(C)CC[C@@]5(C(C)C)C[C@H]54)c(O)ccc23)O1` the same measures were 1.9 - 3.1 and “Non-Toxic”.
For `CC(C)=CCC[C@]1(C)C=Cc2c(c(C)cc3c2[nH]c2c([C@@H]4C=C(C)CC[C@H]4C(C)C)c(O)ccc23)O1` the same measures were 1.9 - 3.1 and “Non-Toxic”.
For `Cc1cc2c([nH]c3c([C@]4(C)CC[C@@]5(C(C)C)C[C@H]54)c(O)ccc32)c2c1OC(C)(C)C=C2` the same measures were 1.9 - 3.1 and “Non-Toxic”.
Turning to `CC1=C[C@@H](c2c(O)ccc3c2[nH]c2c4c(c(C)cc23)OC(C)(C)C=C4)[C@H](C(C)C)CC1`, the “fold change (FC)” value in series [1] is given as 1.9 - 3.1. For the same molecule, the Activity entry in series [2] is reported as “Non-Toxic”.
Consider `CC1=CCC(Oc2ccc3c(c2)[nH]c2c4c(c(C)cc23)OC(C)(C)C=C4)(C(C)C)CC1` (centres undefined), for which the “fold change (FC)” value in series [1] is on record as 1.9 - 3.1. The Activity result in series [2] is given as “Non-Toxic”.
For `CC(C)=CCCC1(C)C=Cc2c(c(C)cc3c2[nH]c2cc(OC4(C(C)C)CC=C(C)CC4)ccc23)O1` (centres undefined) the same measures were 1.9 - 3.1 and “Non-Toxic”.
For `Cc1cc2c([nH]c3c([C@@]4(C)CC[C@@]5(C(C)C)C[C@H]54)c(O)ccc32)c2c1OC(C)(C)C=C2` the same measures were 1.9 - 3.1 and “Non-Toxic”.
For `COc1cc2c([nH]c3c4c(c(C)cc32)OC(C)(C)C=C4)c([C@@H]2C=C(C)CC[C@H]2C(C)C)c1O` the same measures were 1.9 - 3.1 and “Non-Toxic”.
For `COc1cc2c([nH]c3c4c(c(C)cc32)OC(C)(C)C=C4)c([C@@]2(C)CC[C@@]3(C(C)C)C[C@H]32)c1O`, the “fold change (FC)” value in series [1] is 1.9 - 3.1. For the same molecule, the Activity result in series [2] is listed as “Non-Toxic”.
Take `COc1cc2c([nH]c3c4c(c(C)cc32)OC(C)(C)C=C4)c([C@]2(C)CC[C@@]3(C(C)C)C[C@H]32)c1O`: the “fold change (FC)” value in series [1] was 1.9 - 3.1. In addition, in series [2], the Activity result was “Non-Toxic”.
For `COc1cc2c(cc1OC1(C(C)C)CC=C(C)CC1)[nH]c1c3c(c(C)cc12)OC(C)(C)C=C3` (centres undefined) the same measures were 1.9 - 3.1 and “Non-Toxic”.
